# Bioassay records deposited in PubChem by several laboratories.
# Bim-Mcl-1 – inhibitors of Bim-Mcl-1 interaction, human. inhibition, % at 10 µM. 0.1% of 190,000 active. AID 1009. Bead-based flow cytometry, Bim peptide-Mcl-1 binding. Q07820; in the data active = inhibition above about 40%
# Target sequence (Q07820 whole entry, looked up): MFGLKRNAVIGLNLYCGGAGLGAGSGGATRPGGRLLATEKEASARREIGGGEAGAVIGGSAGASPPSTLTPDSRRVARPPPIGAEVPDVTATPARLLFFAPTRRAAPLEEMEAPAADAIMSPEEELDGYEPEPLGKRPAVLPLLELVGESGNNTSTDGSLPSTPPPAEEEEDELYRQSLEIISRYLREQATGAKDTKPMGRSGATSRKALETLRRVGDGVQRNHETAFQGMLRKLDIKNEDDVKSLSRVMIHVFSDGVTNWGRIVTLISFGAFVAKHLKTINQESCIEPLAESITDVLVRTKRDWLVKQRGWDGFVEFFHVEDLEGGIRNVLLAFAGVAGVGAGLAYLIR
# Mcl1-Noxa inh – disrupts binding of human Mcl-1 to Noxa peptide | Q07820 | TR-FRET Mcl-1/Noxa peptide binding, 2 h | inhibition, % at 21.7 µM | 1.5% of 220,000 active | AID 1022;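 active = compounds that cut the protein-peptide binding signal by more than 50% relative to plate controls in a single-dose test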;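 note: His-tagged Mcl-1 with rhodamine Noxa BH3 peptide and terbium anti-His antibody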
# m-calpain inh – inhibitors of pig calpain II; purified calpain II, fluorogenic peptide substrate, 30 min; inhibition, % at 16 µM; 0.37% of 220,000 active; AID 1236;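 active = inhibition above about 50%, limit read from the data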
# Biofilm kill mix – mixture kills Candida albicans biofilm cells; C. albicans biofilm persisters + clotrimazole, fluorescence viability; primary screen in compound mixtures of four per well; inhibition, % at 7.6 µM; 0.02% of 120,000 active; AID 1242;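 active = inhibition above 30.3% in the primary screen of four-compound pools, then above 30% when the compound was retested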;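 note: compounds exposed to preformed 24 h biofilms for 48 h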
#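 Test system: C. albicans CAF4-2 wild-type biofilms; buffer or medium: RPMI/MOPS medium, pH 7.0; schedule: 24 h biofilm formation, then 48 h compound exposure, 37 °C; detection: Alamar Blue fluorescence; measure: percent inhibition of biofilm viability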
# Mcl1-Bid inh – disrupts binding of human Mcl-1 to Bid peptide | Q07820 | inhibition, % at 21.7 µM | TR-FRET Mcl-1/Bid-Dy647 peptide binding, 1536-well | AID 1021 | 0.97% of 220,000 active;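 active = compounds that cut the binding signal by more than half at the single screening dose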;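 note: His-tagged Mcl-1 with europium anti-His antibody binding Bid BH3 peptide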
# Arbovirus anti – blocks arbovirus infection. arbovirus infection cell-based antiviral screen. AID 1251. inhibition, % at 10 µM. 0.37% of 200,000 active; in the data active = inhibition above about 30%
# Numbers stand for hits; n = inactive; x = not tested or not shown. Most compounds without a hit are left out; they make up all but 2.8% or so of the library.
SMILES,Bim-Mcl-1,Mcl1-Noxa inh,m-calpain inh,Biofilm kill mix,Mcl1-Bid inh,Arbovirus anti
CCOC(=O)c1cnc(-n2nc(C)cc2C)nc1Nc1ccc(C)cc1,n,n,n,x,n,n
CCn1c(SCC(=O)NCc2ccco2)nc2ccccc2c1=O,n,n,n,n,n,n
CCCCNCCCOc1ccc(C)cc1Br,n,n,n,n,n,n
Cn1cccc1/C=N/NC(=O)c1cccc(OC(F)(F)C(F)F)c1,n,n,n,n,n,n
CSc1nc2ccc3nc(NC(=O)c4ccccc4)sc3c2s1,n,n,n,x,55,n
S=C(NC1CCCCC1)N(CCc1ccccc1)CCc1ccccc1,n,n,n,n,n,n
O=C(CCC1CCCN(Cc2cccc(Cl)c2)C1)NCc1ccccc1F (stereo not drawn),x,n,n,n,n,x
CCOC(=O)C1=C(CNCCc2ccc(Cl)cc2)NC(=O)NC1c1ccc2c(c1)OCO2 (stereo not drawn),n,n,53.1,x,n,n
COc1ccc(/C=N/n2c(=O)[nH]c3c([nH]c4ccc(Br)cc43)c2=O)cc1CN1CCOCC1,n,54.1,n,x,n,n
O=C(N/N=C/c1cccc([N+](=O)[O-])c1)c1cc(-c2ccc3c4c(cccc24)CC3)n[nH]1,n,n,n,n,60,n
Cn1c(=O)c(C(=O)NCCO)c(O)c2ccccc21,n,n,n,x,n,n
Cc1ccc([N+](=O)[O-])cc1-c1ccc(/C=C(\C#N)c2[nH]nc(N)c2C#N)o1,n,68,n,n,79,n
CCOc1ccccc1NC(=S)N(CCC(C)C)C1CCN(C(C)=O)CC1,n,n,n,n,n,n
CC(=O)Nc1ccc(-c2csc(N/N=C\c3ccncc3)n2)cc1,x,51.4,n,n,n,x
Cc1ccc(-c2ccc(/C=C3\C(=O)ON=C3c3ccccc3)o2)c([N+](=O)[O-])c1,n,x,n,x,n,n
C#CCOCCOCCOCCNc1nc(N2CCN(C(=O)[C@H]([C@@H](C)CC)n3cc([C@@H](N)CO)nn3)CC2)nc(N2CCN(C(=O)[C@H](Cc3ccc(O)cc3)n3cc([C@@H](N)CC(C)C)nn3)CC2)n1,n,n,n,n,63.4,n
Cc1ccc(Cl)cc1Nc1nc(-c2sc(NC(=O)c3ccccc3)nc2C)cs1,n,106.0,n,x,100.3,n
Cc1nc(N)sc1-c1csc(Nc2ncccn2)n1,n,87.2,n,n,91.4,n
O=C(NNc1c2ccccc2nc2ccccc12)c1cccc(O)c1,n,n,n,n,n,n
Cc1cc(C(=O)Nc2ccccc2N2CCCCC2)no1,x,n,n,n,n,x
O=C(NCC1CCCO1)c1cc([N+](=O)[O-])ccc1Cl (stereo not drawn),n,n,n,n,94,n
COc1ccccc1C(=O)NNC(=S)NC(=O)c1sc2ccccc2c1Cl,n,n,n,n,n,n
COC(=O)Nc1ccc(S(=O)(=O)N2CCC(C(=O)N(C)C3CCCCC3)CC2)cc1,n,n,n,n,n,30
CC(=O)c1cccc2c(O)c(C3=Nc4ccccc4C3=O)[nH]c12,n,62.3,n,n,n,n
Cc1ccc2nc(-c3ccc(NC(=O)COC(=O)c4ccc(Br)o4)cc3)sc2c1,n,n,n,n,n,n
SMILES,Bim-Mcl-1,Mcl1-Noxa inh,m-calpain inh,Biofilm kill mix,Mcl1-Bid inh,Arbovirus anti
CCCCCCCCCCCCCCCC(O)C(N)CO (stereo not drawn),n,n,n,n,66,n
O=C(NC1CCCCC1)C(c1cccnc1)N(C(=O)CCl)c1cccc(Cl)c1 (stereo not drawn),n,n,n,n,n,n
O=C(Cc1cccs1)Nc1ccc(S(=O)(=O)N2CCCCC2)cc1,n,66,n,x,n,n
O=[N+]([O-])c1cc(S(=O)(=O)N2CCCCC2)ccc1NCCN1CCOCC1,n,n,n,n,n,n
COc1cc(/C=N/NC(=O)C(Cc2c[nH]c3ccccc23)NC(=O)OCc2ccccc2)cc([N+](=O)[O-])c1O (stereo not drawn),n,81,n,n,n,n
Cc1nc(NC(=O)c2ccccc2)sc1-c1csc(Nc2cccc(F)c2)n1,n,55.5,n,x,n,n
COc1ccc([N+](=O)[O-])cc1NC(=O)c1cn(-c2ccc(Cl)cc2)c(=O)c2ccccc12,n,n,n,n,n,n
COCc1cc(C)nc(OCC(=O)N/N=C/c2ccc(-c3cc([N+](=O)[O-])ccc3C)o2)c1C#N,n,n,n,x,n,n
COc1cccc(Nc2nc(-c3sc(NC(=O)c4ccco4)nc3C)cs2)c1,56.0,n,n,x,n,n
CCOc1ccc(NS(=O)(=O)c2cc(NC(=O)c3cccc(C)c3)ccc2Cl)cc1,n,n,n,n,n,n
O=c1oc2cc([N+](=O)[O-])ccc2nc1/C=C(O)/C=C/c1ccccc1,x,72,n,n,n,x
CCn1c(C)nc2cc(C(=O)N/N=C/c3cccc(OC)c3O)ccc21,n,65,n,n,n,n
O=C(COC(=O)/C=C/c1cccs1)NC1CC1,n,n,n,n,n,n
O=C(NCCOCCNC(=O)OCc1ccccc1)OCc1ccccc1,n,n,n,n,n,n
O=C(O)Cc1cc(I)c(Oc2ccc(O)c(I)c2)c(I)c1,n,n,n,n,n,52
Fc1ccc(Br)cc1C1C=C(c2ccc(Br)s2)Nc2ncnn21 (stereo not drawn),n,n,n,x,n,36.7
c1ccc(Cc2nnc(-c3ccccc3)o2)cc1,n,n,n,x,n,n
Cc1cc([N+](=O)[O-])ccc1NC(=O)CSc1nccc(=O)[nH]1,n,n,n,n,n,n
COc1ccccc1Nc1nc(-c2sc(NC(=O)c3ccccc3)nc2C)cs1,n,n,n,x,n,n
Cc1ccc(Nc2nc(-c3cccnc3)nc3ccccc23)cc1,x,n,n,n,n,x
Cc1ccc(S(=O)(=O)N2CCOCC2)cc1N/N=C(\C#N)c1nc2ccccc2[nH]1,n,n,n,n,n,n
CN(C)c1ccc(C(CNC(=O)c2ccccc2)c2c[nH]c3ccccc23)cc1 (stereo not drawn),n,68,n,n,n,n
Cc1cccc2c1-c1sc(C(=O)Nc3nccs3)cc1CO2,n,n,n,x,n,82.4
O=C(/C=C/c1ccccc1)Nc1sc2c(c1C(=O)O)CCC2,x,n,n,n,n,x
c1ccc2c(N3CCOCC3)nc(N3CCOCC3)nc2c1,n,51,n,n,66,n
SMILES,Bim-Mcl-1,Mcl1-Noxa inh,m-calpain inh,Biofilm kill mix,Mcl1-Bid inh,Arbovirus anti
COc1cc(/C=C2\SC(N)=NC2=O)ccc1OCC(=O)Nc1ccc(C)cc1,n,n,n,n,61.3,n
CC(C)(C)S(=O)(=O)/C(C#N)=N/Nc1ccc(Cl)cc1,n,n,n,n,n,n
CSC1=C(C#N)C(=O)NC(c2ccc(Cl)cc2)S1 (stereo not drawn),x,n,n,n,n,x
c1ccc2c(-c3cn4ccccc4n3)c[nH]c2c1,n,n,n,n,n,n
O=C(Nc1sc2c(c1C(=O)O)CCCCC2)c1ccccc1,n,n,n,n,n,69
CC(C)n1c(O)c(N=NC(=O)CNC(=O)CCc2ccccc2)c2ccccc21,x,n,66,n,n,x
Cc1ccc(NC(=O)CSc2nc3ccccc3c3nc4ccccc4n23)cc1,n,n,n,x,62,n
O=C(COc1ccc(Cl)cc1Cl)NC(=O)N1CCCCC1,n,x,n,x,n,n
COc1cc(-c2nc3ccccn3c2/N=C/c2cc(OC)c(O)cc2Cl)ccc1O,n,57.3,n,n,n,n
Cc1nc(N)sc1C(=O)N1N=N1,x,n,n,n,n,x
O=C1c2ccccc2C(=O)N1CCCC(=O)N1CCCc2ccccc21,n,n,57,x,n,n
